Where a SMILES comes first, the peptide text is derived from it. Bridges are numbered along the chain shown (N, C = ends).
Tests used:
Type in all cases: cell-based
[1] = biological target: Nicotinic acetylcholine receptor alpha6/alpha3/beta4 (Rattus norvegicus) (UniProt P04757+P12392+P43143); experiment: Antagonist activity at rat alpha6/alpha3beta4 nAChR nACHR expressed in Xenopus laevis oocytes assessed as inhibition of acetyl choline-induced membrane currents at 10 uM pre-incubated for 5 mins prior to acetyl choline pulse at -70 mV potential by two-electrode voltage clamp assay
[2] = biological target: Neuronal acetylcholine receptor; alpha3/beta4 (Rattus norvegicus) (UniProt P04757+P12392); experiment: Antagonist activity at rat alpha3beta4 nACHR expressed in Xenopus laevis oocytes assessed as inhibition of acetyl choline-induced membrane currents at 10 uM pre-incubated for 5 mins prior to acetyl choline pulse at -70 mV potential by two-electrode voltage clamp assay
[3] = biological target: Nicotinic acetylcholine receptor alpha6/alpha3/beta4 (Rattus norvegicus, UniProt P04757+P12392+P43143); experiment: Antagonist activity at rat alpha6/alpha3beta4 nAChR nACHR expressed in Xenopus laevis oocytes assessed as inhibition of acetyl choline-induced membrane currents pre-incubated for 5 mins prior to acetyl choline pulse at -70 mV potential by two-electrode voltage clamp assay
Chain of Nicotinic acetylcholine receptor alpha6/alpha3/beta4 (P04757 whole entry): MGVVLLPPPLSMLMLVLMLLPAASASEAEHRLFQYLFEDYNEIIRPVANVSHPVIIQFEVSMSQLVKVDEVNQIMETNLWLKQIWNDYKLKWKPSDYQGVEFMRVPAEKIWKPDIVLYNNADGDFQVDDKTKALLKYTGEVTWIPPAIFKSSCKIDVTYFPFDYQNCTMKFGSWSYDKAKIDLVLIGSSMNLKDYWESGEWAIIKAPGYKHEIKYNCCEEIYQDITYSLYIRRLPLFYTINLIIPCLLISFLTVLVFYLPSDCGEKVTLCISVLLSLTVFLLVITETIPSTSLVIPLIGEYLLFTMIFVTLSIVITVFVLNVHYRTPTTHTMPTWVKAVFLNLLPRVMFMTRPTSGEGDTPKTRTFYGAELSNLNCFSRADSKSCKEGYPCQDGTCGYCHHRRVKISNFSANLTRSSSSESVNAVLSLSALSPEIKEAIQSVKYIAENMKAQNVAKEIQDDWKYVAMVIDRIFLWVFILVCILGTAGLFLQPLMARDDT
Chain of Nicotinic acetylcholine receptor alpha6/alpha3/beta4 (P12392 whole entry): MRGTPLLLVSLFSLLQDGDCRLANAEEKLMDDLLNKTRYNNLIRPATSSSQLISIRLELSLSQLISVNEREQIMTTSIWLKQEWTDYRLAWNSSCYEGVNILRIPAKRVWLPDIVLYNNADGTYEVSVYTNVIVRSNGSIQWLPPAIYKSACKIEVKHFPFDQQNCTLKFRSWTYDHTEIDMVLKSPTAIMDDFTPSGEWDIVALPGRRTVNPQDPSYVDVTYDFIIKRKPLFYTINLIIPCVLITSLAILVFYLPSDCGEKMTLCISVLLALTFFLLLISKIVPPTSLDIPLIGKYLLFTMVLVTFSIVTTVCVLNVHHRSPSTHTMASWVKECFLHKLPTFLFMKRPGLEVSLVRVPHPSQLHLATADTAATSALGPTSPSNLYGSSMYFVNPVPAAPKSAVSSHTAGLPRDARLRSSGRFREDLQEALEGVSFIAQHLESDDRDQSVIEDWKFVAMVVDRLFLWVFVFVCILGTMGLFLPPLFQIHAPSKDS
Chain of Nicotinic acetylcholine receptor alpha6/alpha3/beta4 (P43143 whole entry): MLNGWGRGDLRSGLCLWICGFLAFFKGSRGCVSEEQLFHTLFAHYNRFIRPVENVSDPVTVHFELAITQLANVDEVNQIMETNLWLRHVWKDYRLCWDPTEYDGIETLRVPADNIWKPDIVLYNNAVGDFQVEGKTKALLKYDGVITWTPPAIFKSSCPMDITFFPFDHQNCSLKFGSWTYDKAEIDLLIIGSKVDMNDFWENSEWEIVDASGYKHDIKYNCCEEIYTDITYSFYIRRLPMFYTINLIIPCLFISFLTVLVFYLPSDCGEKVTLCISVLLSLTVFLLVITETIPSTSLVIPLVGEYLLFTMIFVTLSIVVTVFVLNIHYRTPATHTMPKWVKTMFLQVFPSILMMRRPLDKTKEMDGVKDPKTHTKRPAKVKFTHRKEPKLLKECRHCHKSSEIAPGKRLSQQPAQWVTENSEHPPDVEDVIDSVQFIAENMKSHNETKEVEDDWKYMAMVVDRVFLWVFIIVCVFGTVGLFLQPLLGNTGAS
How it was run: (§1)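 Rat subunit cRNAs (equimolar, ≥10 ng each) were expressed in oocytes held at 17 °C in ND96 and clamped at -70 mV 2-5 days after injection. Perfusate was ND96 with 0.1 mg/mL BSA and 1 µM atropine. After 5 min toxin exposure, 100 µM ACh was applied for 1 s/min. % response was fitted to a Hill equation for IC50 and nH, at room temperature, n=3-6.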

[4] = biological target: Neuronal acetylcholine receptor; alpha3/beta4 (Rattus norvegicus, UniProt P04757+P12392); experiment: Antagonist activity at rat alpha3beta4 nACHR expressed in Xenopus laevis oocytes assessed as inhibition of acetyl choline-induced membrane currents pre-incubated for 5 mins prior to acetyl choline pulse at -70 mV potential by two-electrode voltage clamp assay; how it was run: as §1
Chain of Neuronal acetylcholine receptor; alpha3/beta4 (P04757 whole entry): as the sequence (P04757 whole entry) above
Chain of Neuronal acetylcholine receptor; alpha3/beta4 (P12392 whole entry): as the sequence (P12392 whole entry) above

[5] = biological target: Neuronal acetylcholine receptor subunit alpha-7 (Rattus norvegicus, UniProt Q05941); experiment: Antagonist activity at rat alpha7 nACHR expressed in Xenopus laevis oocytes assessed as inhibition of acetyl choline-induced membrane currents pre-incubated for 5 mins prior to acetyl choline pulse at -70 mV potential by two-electrode voltage clamp assay
Chain of Neuronal acetylcholine receptor subunit alpha-7 (Q05941 whole entry): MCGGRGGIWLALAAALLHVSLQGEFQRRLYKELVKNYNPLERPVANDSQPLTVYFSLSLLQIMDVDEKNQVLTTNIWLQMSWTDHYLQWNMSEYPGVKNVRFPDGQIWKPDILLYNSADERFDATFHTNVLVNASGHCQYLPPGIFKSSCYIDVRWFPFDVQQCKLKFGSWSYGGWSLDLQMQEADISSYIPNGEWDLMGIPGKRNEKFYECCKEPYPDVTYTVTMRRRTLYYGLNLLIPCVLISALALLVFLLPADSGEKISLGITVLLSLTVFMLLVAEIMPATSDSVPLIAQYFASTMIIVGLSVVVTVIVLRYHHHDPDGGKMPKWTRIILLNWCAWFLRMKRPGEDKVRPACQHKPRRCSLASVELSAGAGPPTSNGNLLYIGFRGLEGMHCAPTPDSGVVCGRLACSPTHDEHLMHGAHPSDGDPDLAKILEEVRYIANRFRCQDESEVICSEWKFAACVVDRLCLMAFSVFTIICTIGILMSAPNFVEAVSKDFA

[6] = biological target: Nicotinic acetylcholine receptor alpha9/alpha10 (Rattus norvegicus, UniProt P43144+Q9JLB5); experiment: Antagonist activity at rat alpha9alpha10 nACHR expressed in Xenopus laevis oocytes assessed as inhibition of acetyl choline-induced membrane currents pre-incubated for 5 mins prior to acetyl choline pulse at -70 mV potential by two-electrode voltage clamp assay
Chain of Nicotinic acetylcholine receptor alpha9/alpha10 (P43144 whole entry): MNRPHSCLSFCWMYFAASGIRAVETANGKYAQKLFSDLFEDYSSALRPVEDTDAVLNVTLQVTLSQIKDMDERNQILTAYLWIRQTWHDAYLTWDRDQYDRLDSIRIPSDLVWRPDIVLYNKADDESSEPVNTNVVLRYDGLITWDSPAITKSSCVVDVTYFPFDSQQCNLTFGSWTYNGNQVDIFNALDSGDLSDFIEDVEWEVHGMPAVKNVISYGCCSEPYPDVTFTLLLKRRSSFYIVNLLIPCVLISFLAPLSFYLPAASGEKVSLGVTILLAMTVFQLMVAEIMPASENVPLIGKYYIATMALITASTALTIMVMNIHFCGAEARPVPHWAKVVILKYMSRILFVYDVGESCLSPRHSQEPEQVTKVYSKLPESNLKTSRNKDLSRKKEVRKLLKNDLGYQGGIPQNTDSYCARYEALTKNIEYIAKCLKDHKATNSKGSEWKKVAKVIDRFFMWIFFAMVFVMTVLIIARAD
Chain of Nicotinic acetylcholine receptor alpha9/alpha10 (Q9JLB5 whole entry): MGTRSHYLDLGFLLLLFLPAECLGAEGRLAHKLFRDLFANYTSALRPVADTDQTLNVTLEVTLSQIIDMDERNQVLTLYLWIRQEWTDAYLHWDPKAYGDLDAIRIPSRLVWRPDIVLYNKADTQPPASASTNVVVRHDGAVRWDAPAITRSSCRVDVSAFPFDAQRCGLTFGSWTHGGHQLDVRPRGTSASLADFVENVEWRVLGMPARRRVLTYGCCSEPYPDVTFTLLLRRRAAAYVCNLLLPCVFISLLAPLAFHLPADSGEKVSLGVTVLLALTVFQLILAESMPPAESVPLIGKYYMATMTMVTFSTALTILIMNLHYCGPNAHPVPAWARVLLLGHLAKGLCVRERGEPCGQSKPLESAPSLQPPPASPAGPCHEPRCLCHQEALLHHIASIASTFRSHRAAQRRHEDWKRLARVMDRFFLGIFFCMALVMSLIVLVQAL

In the case of CC[C@H](C)[C@@H]1NC(=O)[C@@H]2CCCN2C(=O)[C@H](CO)NC(=O)[C@H](CCSC)NC(=O)[C@H](C)NC(=O)[C@H](CC(=O)O)NC(=O)[C@@H]2CSSC[C@H](NC(=O)CN)C(=O)N[C@@H](CSSC[C@@H](C(N)=O)NC1=O)C(=O)N[C@@H](CO)C(=O)N[C@@H](Cc1cnc[nH]1)C(=O)N1CCC[C@H]1C(=O)N[C@@H](C(C)C)C(=O)N2, the inhibition [1] is reported as under 50%.

Compound CC[C@H](C)[C@@H]1NC(=O)[C@@H]2CCCN2C(=O)[C@H](CO)NC(=O)[C@H](CCSC)NC(=O)[C@H](C)NC(=O)[C@H](CC(=O)O)NC(=O)[C@@H]2CSSC[C@H](NC(=O)CN)C(=O)N[C@@H](CSSC[C@@H](C(N)=O)NC1=O)C(=O)N[C@@H](CO)C(=O)N[C@@H](Cc1cnc[nH]1)C(=O)N1CCC[C@H]1C(=O)N[C@H](C(C)C)C(=O)N2 has an inhibition [2] of under 50% and an inhibition [1] of under 50%.

Compound CC[C@H](C)[C@@H]1NC(=O)[C@@H]2CCCN2C(=O)[C@H](CO)NC(=O)[C@H](CCSC)NC(=O)[C@H](C)NC(=O)[C@H](CCC(=O)O)NC(=O)[C@@H]2CSSC[C@H](NC(=O)CN)C(=O)N[C@@H](CSSC[C@@H](C(N)=O)NC1=O)C(=O)N[C@@H](CO)C(=O)N[C@@H](Cc1cnc[nH]1)C(=O)N1CCC[C@H]1C(=O)N[C@@H](C(C)C)C(=O)N2 (H-GCCSHPVCEAMSPIC-NH2; disulfide 2-8, 3-15) has an inhibition [1] of under 50%.

CC[C@H](C)[C@@H]1NC(=O)[C@@H]2CCCN2C(=O)[C@H](CO)NC(=O)[C@H](CCSC)NC(=O)[C@H](C)NC(=O)[C@H](Cc2ccccc2)NC(=O)[C@@H]2CSSC[C@H](NC(=O)CN)C(=O)N[C@@H](CSSC[C@@H](C(N)=O)NC1=O)C(=O)N[C@@H](CO)C(=O)N[C@@H](Cc1cnc[nH]1)C(=O)N1CCC[C@H]1C(=O)N[C@@H](C(C)C)C(=O)N2 (H-GCCSHPVCFAMSPIC-NH2; disulfide 2-8, 3-15) showed an IC50 [3] of 10 nM and an IC50 [4] of 11 nM.

Compound CC[C@H](C)[C@@H]1NC(=O)[C@@H]2CCCN2C(=O)[C@H](CO)NC(=O)[C@H](CCSC)NC(=O)[C@H](C)NC(=O)[C@H](Cc2cnc[nH]2)NC(=O)[C@@H]2CSSC[C@H](NC(=O)CN)C(=O)N[C@@H](CSSC[C@@H](C(N)=O)NC1=O)C(=O)N[C@@H](CO)C(=O)N[C@@H](Cc1cnc[nH]1)C(=O)N1CCC[C@H]1C(=O)N[C@@H](C(C)C)C(=O)N2 (H-GCCSHPVCHAMSPIC-NH2; disulfide 2-8, 3-15) has an IC50 [3] of 19 nM and an IC50 [4] of 2 nM.

CC[C@H](C)[C@@H]1NC(=O)[C@@H]2CCCN2C(=O)[C@H](CO)NC(=O)[C@H](CCSC)NC(=O)[C@H](C)NC(=O)[C@H](CCCCN)NC(=O)[C@@H]2CSSC[C@H](NC(=O)CN)C(=O)N[C@@H](CSSC[C@@H](C(N)=O)NC1=O)C(=O)N[C@@H](CO)C(=O)N[C@@H](Cc1cnc[nH]1)C(=O)N1CCC[C@H]1C(=O)N[C@@H](C(C)C)C(=O)N2 (H-GCCSHPVCKAMSPIC-NH2; disulfide 2-8, 3-15) gave an IC50 [5] of over 10000 nM and an IC50 [6] of over 10000 nM.

Reference: ChEMBL document CHEMBL4196223 (J Med Chem, 2018)
